According to ChEMBL document CHEMBL4190304, “Peroxynitrite-Scavenging Glycosides from the Stem Bark of Catalpa ovata” (J Nat Prod, 2017):

Test: Peroxynitrite scavenging activity assessed as inhibition of DHR 123 oxidation after 5 mins in presence of SIN-1 by fluorescence assay
Assay type: functional
Procedure, shortened: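 ONOO− generated by decomposition of SIN-1 (10 μM) in buffer of 90 mM NaCl, 50 mM Na3PO4, 5 mM KCl, 100 μM DTPA, pH 7.4 (N2-purged, on ice), with DHR 123 working solution 5 μM. Fluorescence read (ex 480/em 530 nm) 5 min after treatment with and without SIN-1. Final minus background intensity gives % inhibition of oxidation; IC50, mean ± SD, three independent experiments. DL-penicillamine positive control.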

SMILES: COc1ccc(C(=O)O[C@H]2[C@@H]3C=CO[C@@H](O[C@@H]4O[C@H](CO)[C@@H](O)[C@H](O)[C@H]4O)[C@@H]3[C@@]3(CO)O[C@@H]23)cc1OC
- IC50: > 100 µM

SMILES: COc1cc(/C=C/C(=O)O[C@H]2[C@@H]3C=CO[C@@H](O[C@@H]4O[C@H](CO)[C@@H](O)[C@H](O)[C@H]4O)[C@@H]3[C@@]3(CO)O[C@@H]23)ccc1O
- IC50: 1.6 µM

SMILES: COc1cc(/C=C/C(=O)O[C@@H]2C[C@@](O)(CO)[C@H]3[C@H](O[C@@H]4O[C@H](CO)[C@@H](O)[C@H](O)[C@H]4O)OC=C[C@H]32)ccc1O
- IC50: 2 µM

SMILES: O=C(O[C@H]1[C@@H]2CCO[C@@H](O[C@@H]3O[C@H](CO)[C@@H](O)[C@H](O)[C@H]3O)[C@@H]2[C@@]2(CO)O[C@@H]12)c1ccc(O)cc1
- IC50: 58.4 µM

SMILES: COc1cc(CCO[C@@H]2O[C@H](CO)[C@@H](O)[C@H](O[C@@H]3O[C@H](C)[C@@H](O)[C@H](O)[C@H]3O)[C@H]2O)ccc1O
- IC50: 7.7 µM

SMILES: COc1cc(/C=C/C(=O)OC[C@H]2O[C@@H](Oc3ccc(O)cc3OC)[C@H](O)[C@@H](O)[C@@H]2O)ccc1O
- IC50: 0.48 µM

SMILES: COc1cc(/C=C/C(=O)OC[C@H]2O[C@@H](Oc3ccc(CO)cc3OC)[C@H](O)[C@@H](O)[C@@H]2O)ccc1O
- IC50: 0.17 µM

SMILES: COc1ccc(/C=C/C(=O)O[C@H]2[C@@H]3C=CO[C@@H](O[C@@H]4O[C@H](CO)[C@@H](O)[C@H](O)[C@H]4O)[C@@H]3[C@@]3(CO)O[C@@H]23)cc1
- IC50: 78.5 µM

SMILES: COc1cc(/C=C/C(=O)O[C@H]2[C@@H]3CCO[C@@H](O[C@@H]4O[C@H](CO)[C@@H](O)[C@H](O)[C@H]4O)[C@@H]3[C@@]3(CO)O[C@@H]23)ccc1O
- IC50: 2.2 µM

SMILES: COc1cc(/C=C/C(=O)OC[C@H]2O[C@@H](OC[C@@H]3c4cc(/C=C/C=O)cc(OC)c4O[C@H]3c3ccc(O)c(OC)c3)[C@H](O)[C@@H](O)[C@@H]2O)ccc1O
- IC50: 0.79 µM

SMILES: O=C(OC[C@@]1(O)CO[C@@H](O[C@H]2[C@H](OCCc3ccc(O)cc3)O[C@H](CO)[C@@H](O)[C@@H]2O)[C@@H]1O)c1ccc(O)cc1
- IC50: 36.2 µM

SMILES: COc1cc(C(=O)OC[C@@]2(O)CO[C@@H](O[C@H]3[C@H](OCCc4ccc(O)cc4)O[C@H](CO)[C@@H](O)[C@@H]3O)[C@@H]2O)ccc1O
- IC50: 8.6 µM

SMILES: COC/C=C/c1cc(OC)c2c(c1)[C@H](CO[C@@H]1O[C@H](COC(=O)/C=C/c3ccc(O)c(OC)c3)[C@@H](O)[C@H](O)[C@H]1O)[C@@H](c1ccc(O)c(OC)c1)O2
- IC50: 0.34 µM

SMILES: COc1cc(/C=C/C(=O)OC[C@H]2O[C@@H](O[C@@H]3OC=C[C@H]4[C@H](OC(=O)/C=C/c5ccc(O)c(OC)c5)[C@@H]5O[C@]5(CO)[C@@H]34)[C@H](O)[C@@H](O)[C@@H]2O)ccc1O
- IC50: 1.1 µM

SMILES: COc1ccc(/C=C/C(=O)O[C@@H]2C[C@@](O)(CO)[C@H]3[C@H](O[C@@H]4O[C@H](CO)[C@@H](O)[C@H](O)[C@H]4O)OC=C[C@H]32)cc1O
- IC50: 3.9 µM

SMILES: COc1ccc(C(=O)O[C@H]2[C@@H]3C=CO[C@@H](O[C@@H]4O[C@H](CO)[C@@H](O)[C@H](O)[C@H]4O)[C@@H]3[C@@]3(CO)O[C@@H]23)cc1
- IC50: 36.4 µM

SMILES: O=C(/C=C/c1ccc(O)cc1)OC[C@@]1(O)CO[C@@H](O[C@H]2[C@H](OCCc3ccc(O)cc3)O[C@H](CO)[C@@H](O)[C@@H]2O)[C@@H]1O
- IC50: 4.5 µM

SMILES: OC[C@H]1O[C@@H](OCCc2ccc(O)cc2)[C@H](O[C@@H]2OC[C@](O)(CO)[C@H]2O)[C@@H](O)[C@@H]1O
- IC50: 15.7 µM

SMILES: C[C@]1(O)C[C@@H](OC(=O)c2ccc(O)cc2)[C@@H]2CCO[C@@H](O[C@@H]3O[C@H](CO)[C@@H](O)[C@H](O)[C@H]3O)[C@@H]21
- IC50: 8.3 µM

SMILES: COc1cc(/C=C/C(=O)OC[C@]23O[C@H]2[C@@H](OC(=O)/C=C/c2ccc(O)c(OC)c2)[C@@H]2C=CO[C@@H](O[C@@H]4O[C@H](CO)[C@@H](O)[C@H](O)[C@H]4O)[C@@H]23)ccc1O
- IC50: 0.88 µM

SMILES: O=C(O[C@@H]1C[C@@](O)(CO)[C@H]2[C@H](O[C@@H]3O[C@H](CO)[C@@H](O)[C@H](O)[C@H]3O)OCC[C@H]21)c1ccc(O)cc1
- IC50: 39.5 µM

SMILES: COc1cc(/C=C/C(=O)OC[C@H]2O[C@@H](OCCC3(O)CCC(=O)CC3)[C@H](O)[C@@H](O)[C@@H]2O)ccc1O
- IC50: 1.02 µM

SMILES: COc1cc(/C=C/C(=O)OC[C@H]2O[C@@H](OCCc3ccc(O)cc3)[C@H](O)[C@@H](O)[C@@H]2O)ccc1O
- IC50: 0.14 µM

SMILES: COc1cc(/C=C/C(=O)OC[C@H]2OC(OC[C@H]3[C@@H](Cc4ccc(O)c(OC)c4)CO[C@@H]3c3ccc(O)c(OC)c3)[C@H](O)[C@@H](O)[C@@H]2O)ccc1O (some centres undefined)
- IC50: 0.81 µM

SMILES: O=C(OC1C[C@@]2(O)COC3C[C@@H](O[C@@H]4O[C@H](CO)[C@@H](O)[C@H](O)[C@H]4O)[C@H]2[C@H]1C3)c1ccc(O)cc1 (some centres undefined)
- IC50: 76.7 µM

SMILES: CC(C)(S)C(N)C(=O)O (racemic) [DL-PENICILLAMINE]
- IC50: 3.4 µM

SMILES: O=C(O[C@H]1[C@@H]2C=CO[C@@H](O[C@@H]3O[C@H](CO)[C@@H](O)[C@H](O)[C@H]3O)[C@@H]2[C@@]2(CO)O[C@@H]12)c1ccc(O)cc1 [CATALPOSIDE]
- IC50: > 100 µM

SMILES: COc1cc(C(=O)O[C@H]2[C@@H]3C=CO[C@@H](O[C@@H]4O[C@H](CO)[C@@H](O)[C@H](O)[C@H]4O)[C@@H]3[C@@]3(CO)O[C@@H]23)ccc1O [PICROSIDE II]
- IC50: 6 µM

SMILES: O=C(/C=C/c1ccc(O)cc1)O[C@H]1[C@@H]2C=CO[C@@H](O[C@@H]3O[C@H](CO)[C@@H](O)[C@H](O)[C@H]3O)[C@@H]2[C@@]2(CO)O[C@@H]12 [SPECIOSIDE]
- IC50: 13.6 µM
